In brackets after ≈: the same amount, converted by molar mass.
What was measured:
[1] = system: Mycobacterium tuberculosis; experiment: Antimicrobial activity against Mycobacterium tuberculosis H37Rv by two-fold serial dilution method; assay type: functional
Outline: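 Compounds dissolved in DMSO. Single colony grown in Middlebrook 7H9 with 0.05% Tween 80 and 10% OADC at 37 °C, no shaking, to ~10^8 CFU/mL (OD600 0.8–1.0). Diluted to ~10^7 CFU/mL; 1 μL streaked onto 7H11 agar (0.5% glycerol, 10% OADC) with two-fold serial compound dilutions. MIC is the lowest concentration inhibiting growth. Repeated three times.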

[2] = biological target: T1, Enoyl-[acyl-carrier-protein] reductase [NADH] (Mycobacterium tuberculosis) (UniProt P9WGR1); experiment: Inhibition of Mycobacterium tuberculosis InhA expressed in Escherichia coli using trans-2-dodecenoyl-coenzyme-A as substrate at 5 uM
T1 sequence (whole entry): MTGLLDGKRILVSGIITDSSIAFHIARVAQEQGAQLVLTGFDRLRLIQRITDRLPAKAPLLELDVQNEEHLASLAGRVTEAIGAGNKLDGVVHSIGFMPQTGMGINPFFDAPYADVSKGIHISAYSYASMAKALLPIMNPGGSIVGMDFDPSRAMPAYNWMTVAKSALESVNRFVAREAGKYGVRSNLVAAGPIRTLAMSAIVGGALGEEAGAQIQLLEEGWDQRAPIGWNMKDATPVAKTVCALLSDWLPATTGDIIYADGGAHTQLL
Outline: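 Recombinant M. tuberculosis wild-type InhA purified from E. coli. Reaction started by adding InhA (100 nM final) to DD-CoA (50 μM final), NADH (250 μM final) and inhibitor in 30 mM PIPES, 150 mM NaCl, pH 6.8. Percent inhibition taken from initial velocity against a no-inhibitor control. Run in triplicate.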

| Structure (SMILES) | MIC [1] [µM] | inhibition [2] [%] |
| --- | --- | --- |
| O=C(CC(C(=O)O)C1c2ccccc2-c2ccccc21)NNC(=O)c1ccncc1 (stereo not given) | 10 (≈ 4.01 µg/mL) | – |
| O=C(Cc1ccccc1)N1C(=O)CC(C2c3ccccc3-c3ccccc32)C1=O (stereo not given) | 41.9 (≈ 16 µg/mL) | – |
| O=C1CC(C2c3ccccc3-c3ccccc32)C(=O)N1CCc1c[nH]c2ccccc12 (stereo not given) | > 39.4 | – |
| O=C1CC(C2c3ccccc3-c3ccccc32)C(=O)N1C(=O)c1ccc2[nH]ccc2c1 (stereo not given) | 39.4 (≈ 16 µg/mL) | – |
| O=C(CC(C(=O)O)C1c2ccccc2-c2ccccc21)Nc1cc(Cl)cc(Cl)c1 (stereo not given) | 4.7 (≈ 2 µg/mL) | – |
| CCCCCCCCC(=O)N1C(=O)CC(C2c3ccccc3-c3ccccc32)C1=O (stereo not given) | 39.7 (≈ 16 µg/mL) | – |
| O=C1CC(C2c3ccccc3-c3ccccc32)C(=O)N1C(=O)c1ccccc1 (racemic) | 5.4 (≈ 1.98 µg/mL) | – |
| O=C(CC(C(=O)O)C1c2ccccc2-c2ccccc21)NCCc1c[nH]c2ccccc12 (stereo not given) | 37.7 (≈ 16 µg/mL) | – |
| O=C1CC(C2c3ccccc3-c3ccccc32)C(=O)N1 (stereo not given) | 30.4 (≈ 8 µg/mL) | – |
| O=C1CC(C2c3ccccc3-c3ccccc32)C(=O)N1c1ccc(F)cc1 (stereo not given) | > 44.8 | – |
| O=C1CC(C2c3ccccc3-c3ccccc32)C(=O)N1c1cc(Cl)cc(Cl)c1 (stereo not given) | 19.6 (≈ 8 µg/mL) | 31 |
| O=C(CN1C(=O)CC(C2c3ccccc3-c3ccccc32)C1=O)c1ccccc1 (stereo not given) | > 41.9 | – |
| O=C(O)CC(C(=O)O)C1c2ccccc2-c2ccccc21 (stereo not given) | 28.3 (≈ 7.99 µg/mL) | – |
| O=C1CC(C2c3ccccc3-c3ccccc32)C(=O)N1Cc1ccccc1 (single isomer, unassigned) | 45.3 (≈ 16 µg/mL) | – |
| O=C(CC(C(=O)O)C1c2ccccc2-c2ccccc21)Nc1ccc(F)cc1 (stereo not given) | 42.6 (≈ 16 µg/mL) | – |
| O=C(c1ccc2[nH]ccc2c1)N1CCN(C2c3ccccc3-c3ccccc32)CC1 | > 40.7 | – |
| CCCCCCCCCN1C(=O)CC(C2c3ccccc3-c3ccccc32)C1=O (stereo not given) | 41.1 (≈ 16 µg/mL) | – |
| COc1cc(N2C(=O)CC(C3c4ccccc4-c4ccccc43)C2=O)cc(OC)c1OC (stereo not given) | 37.3 (≈ 16 µg/mL) | – |
| COc1cc(CN2C(=O)CC(C3c4ccccc4-c4ccccc43)C2=O)cc(OC)c1 (stereo not given) | > 38.7 | – |

— ChEMBL document CHEMBL3085705, “Design, chemical synthesis of 3-(9H-fluoren-9-yl)pyrrolidine-2,5-dione derivatives and biological activity against enoyl-ACP reductase (InhA) and Mycobacterium tuberculosis” (2013)
